The structures appear in SMILES notation.

The test system of assay [1] is human T-lymphocyte cells (Molt4/C8). The experiment in a line: Cytostatic assay, inhibition of tumor cell proliferation. It is filed as cell-based. As to conditions: Molt4/C8, read-out: IC50 (50% inhibitory concentration, tumor cell proliferation).
Assay [2] deals with T1, human recombinant thymidine phosphorylase (Homo sapiens, UniProt P19971).
T1 sequence (P19971 11-482): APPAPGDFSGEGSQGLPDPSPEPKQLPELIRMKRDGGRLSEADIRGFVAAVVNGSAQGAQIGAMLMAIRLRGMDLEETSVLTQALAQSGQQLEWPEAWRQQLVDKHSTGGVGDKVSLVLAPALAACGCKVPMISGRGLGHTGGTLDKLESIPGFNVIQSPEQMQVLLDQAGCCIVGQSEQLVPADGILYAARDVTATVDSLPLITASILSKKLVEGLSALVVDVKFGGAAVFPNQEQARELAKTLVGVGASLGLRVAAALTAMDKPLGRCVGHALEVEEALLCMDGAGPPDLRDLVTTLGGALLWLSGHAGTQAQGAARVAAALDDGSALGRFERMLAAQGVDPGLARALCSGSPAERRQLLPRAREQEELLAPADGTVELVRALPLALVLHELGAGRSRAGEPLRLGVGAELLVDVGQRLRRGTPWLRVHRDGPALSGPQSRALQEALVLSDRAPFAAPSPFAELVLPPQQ
The experiment in a line: Thymidine phosphorylase assay, conversion to the free base. It is filed as biochemical. To be noted: purified recombinant enzyme, 100 μM substrate, 20, 40 and 60 min; data not shown. The method in brief: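 Aliquots taken at 20, 40 and 60 min and heat-inactivated at 95 °C for 3 min. Free base quantified by RP-8 HPLC with phosphate/heptane sulfonate (pH 3.2) to acetonitrile gradient; UV detection at 267 nm.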

For assay [3], the target named is uridine phosphorylase type 1 (Homo sapiens, UniProt Q16831). The assay can be described thus: Uridine phosphorylase assay, conversion to the free base. It is filed as biochemical. As to conditions: purified recombinant enzyme, 100 μM substrate, 20, 40 and 60 min; data not shown. The method in brief: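 Samples taken at 20, 40 and 60 min and heated at 95 °C for 3 min. Nucleoside and free base separated on RP-8 HPLC with phosphate/heptane sulfonate (pH 3.2) to acetonitrile gradient; UV detection at 267 nm.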
uridine phosphorylase type 1, sequence (Q16831 whole entry): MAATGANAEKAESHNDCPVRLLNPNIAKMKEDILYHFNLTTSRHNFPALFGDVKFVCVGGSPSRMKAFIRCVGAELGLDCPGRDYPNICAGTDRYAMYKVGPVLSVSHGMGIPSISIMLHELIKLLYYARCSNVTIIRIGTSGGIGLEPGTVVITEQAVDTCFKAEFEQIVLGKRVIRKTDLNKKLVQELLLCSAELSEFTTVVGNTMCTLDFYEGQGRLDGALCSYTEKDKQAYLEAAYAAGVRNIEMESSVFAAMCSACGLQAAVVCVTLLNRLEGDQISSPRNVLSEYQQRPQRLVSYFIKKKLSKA

Turning to `Nc1ccn([C@@H]2O[C@H](CO)[C@@H](O)[C@H](F)[C@H]2O)c(=O)n1` [3f, 1-(3-Deoxy-3-fluoro-β-D-glucopyranosyl)cytosine], the IC50 in assay [1] turned out to be 163 ± 21 µM. Regarding `Nc1ncnc2c1ncn2[C@@H]1O[C@H](CO)[C@@H](O)[C@H](F)[C@H]1O` [3g, 9-(3-Deoxy-3-fluoro-β-D-glucopyranosyl)adenine], the IC50 in assay [1] amounted to 183 ± 24 µM. As for `Cc1cn([C@H]2C[C@H](O)[C@@H](CO)O2)c(=O)[nH]c1=O` [thymidine], the “hydrolysis to the free pyrimidine base by thymidine phosphorylase (TPase)” value in assay [2] is recorded as “readily converted”. In the case of `O=c1ccn([C@@H]2O[C@H](CO)[C@@H](O)[C@H]2O)c(=O)[nH]1` [uridine], the “hydrolysis to the free pyrimidine base by uridine phosphorylase type I (UPase)” value in assay [3] is given as “readily converted”.

For the origin of these results see article PMC7112006 (Bioorganic Chemistry, 2010).
